Pemphigus Ab inh – human desmoglein-3 autoantibody binding inhibition; DSG3-coupled beads, scFv-anti-DSG3-GFP binding, flow cytometry; stronger effect = lower value; binding (percent of control), % at 10 µM; actives 0.48% (n = 310,000);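 active = binding more than 3 SD below its plate's average and above zero; inconclusive = below that plate limit but binding exactly zero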;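 also: hits lower antibody fragment binding to DSG3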
Target sequence (P32926 whole entry, looked up, the tested form may be a part): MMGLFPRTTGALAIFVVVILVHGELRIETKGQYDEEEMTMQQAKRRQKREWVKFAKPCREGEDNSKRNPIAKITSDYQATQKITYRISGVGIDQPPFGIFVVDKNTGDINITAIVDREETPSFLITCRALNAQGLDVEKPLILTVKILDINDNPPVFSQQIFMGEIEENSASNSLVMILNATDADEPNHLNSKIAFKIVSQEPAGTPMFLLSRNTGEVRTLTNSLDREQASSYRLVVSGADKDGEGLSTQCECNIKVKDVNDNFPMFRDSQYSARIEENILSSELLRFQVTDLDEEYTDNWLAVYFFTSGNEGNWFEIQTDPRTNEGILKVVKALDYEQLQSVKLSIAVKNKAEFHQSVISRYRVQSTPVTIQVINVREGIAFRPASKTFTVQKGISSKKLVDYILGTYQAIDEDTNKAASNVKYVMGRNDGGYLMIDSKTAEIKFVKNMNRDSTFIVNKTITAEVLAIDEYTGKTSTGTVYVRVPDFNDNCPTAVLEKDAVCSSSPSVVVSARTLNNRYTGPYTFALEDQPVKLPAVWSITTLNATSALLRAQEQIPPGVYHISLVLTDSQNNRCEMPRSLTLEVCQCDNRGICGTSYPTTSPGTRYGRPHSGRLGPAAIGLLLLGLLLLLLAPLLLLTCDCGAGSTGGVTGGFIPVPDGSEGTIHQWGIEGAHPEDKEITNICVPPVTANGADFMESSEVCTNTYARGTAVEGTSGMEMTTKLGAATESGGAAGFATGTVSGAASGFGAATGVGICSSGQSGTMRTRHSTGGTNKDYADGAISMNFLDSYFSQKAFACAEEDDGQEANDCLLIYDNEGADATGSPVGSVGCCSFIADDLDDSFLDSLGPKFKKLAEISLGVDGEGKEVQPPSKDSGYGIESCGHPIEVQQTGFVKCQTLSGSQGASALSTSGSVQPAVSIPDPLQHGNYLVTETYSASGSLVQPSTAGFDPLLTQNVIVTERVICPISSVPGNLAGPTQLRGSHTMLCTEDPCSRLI
TRPC4 act – TRPC4 (mouse) channel activation; HEK293 TRPC4beta/mu-opioid, Fluo4 calcium fluorescence; stronger effect = higher value; B-score at 10 µM; actives 0.49% (n = 310,000);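 active = B-score above 5 SD of library B-scores, and initial fluorescence ratio not above library mean plus 5 SD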;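 also: positive B-score marks a calcium rise read as TRPC4 activation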
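System: HEK293 cells stably co-expressing mouse TRPC4beta and mu-opioid receptor; Schedule: Fluo4 dye loading 45 min at room temperature, 110 s recording; Detection: Fluo4 fluorescence, kinetic; Evaluation: B-scored integrated calcium fluorescence ratio; Controls: buffer (low) and maximal DAMGO (high).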
TRPC6 inhibitor – mouse TRPC6 channel inhibition | HEK293-TRPC6, membrane potential dye, ACh-evoked depolarization; stronger effect = lower value | B-score at 10 µM | actives 1.1% (n = 310,000);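 active = B-score under library mean minus 3 SD, initial fluorescence not abnormally high, positive integrated signal ratio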;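 also: B-score derived from integrated fluorescence ratio over the kinetic read; more negative B-score means stronger inhibition of depolarization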
TRPC4 inh – inhibitors of mouse TRPC4 channel; Q9QUQ5; HEK293 TRPC4beta/mu-opioid, DAMGO-evoked Fluo4 calcium flux; stronger effect = lower value; B-score at 10 µM; actives 0.39% (n = 300,000);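 active = B-score over 3 SD under the library average, no early fluorescence shift, positive overall ratio signal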
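Signal: kinetic Fluo4 fluorescence imaging of calcium influx. Material: stable TRPC4beta/mu-opioid receptor HEK293 cells. Probe or stimulus: DAMGO in two steps, submaximal then maximal.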
TRPC6 activator – activators of mouse TRPC6 channel | Q61143 | HEK293-TRPC6 membrane potential dye fluorescence; stronger effect = higher value | B-score at 10 µM | actives 0.13% (n = 310,000) | AID 2550;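 active = B-score of the integrated fluorescence ratio above library mean plus 3 SD, and starting fluorescence ratio within library mean plus 5 SD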;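 also: higher score means more depolarization so channel activation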
TRPC4 PAM – allosteric potentiators of mouse TRPC4 channel; Q9QUQ5; B-score at 10 µM; AID 2227; actives 0.42% (n = 310,000); HEK293 TRPC4beta/mu-opioid, DAMGO EC20, Fluo-4 Ca2+ flux; stronger effect = higher value;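 active = B-score of calcium response area above 5 SD of library B-scores, with initial fluorescence ratio within 5 SD of library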
TRPC4 spec 2 – second check of whether TRPC6 inhibitors also affect mouse TRPC4 | HEK293 TRPC4/MOR, membrane potential dye fluorescence; channel activated by saturating DAMGO dose | shares compounds with TRPC6 inhibitor | actives 42% (n = 920) | AID 2776 | inhibition, % at 10 µM;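 active = compounds whose fluorescence signal differed from control wells by over 3 SD, either direction, in both duplicate plates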
TRPC4 spec – selectivity of TRPC6 inhibitors: effect on mouse TRPC4 | activity change, negative = inhibition, % at 10 µM | HEK293 TRPC4/mu-opioid, membrane potential fluorescence | actives 61% (n = 920) | shares compounds with TRPC6 inhibitor;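 active = rise or fall in signal beyond 3 SD of buffer-only wells in both replicate plates, either sign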;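 also: integrated kinetic ratio of fluorescence range over baseline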
HEK293 MPD ctr 2-1 – second check of TRPC6 inhibitor effects in parental HEK293 cells. shares compounds with TRPC6 inhibitor. parental HEK293 membrane potential dye fluorescence; maximal acetylcholine challenge after compound addition. signal change vs control, % at 10 µM. actives 31% (n = 920). AID 2779;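 active = membrane potential signal moving either way by over 3 SD of the maximum-effect control, in both duplicate plates, meaning non-specific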
HEK293 MPD ctr-1 – parental HEK293 nonspecific activity of TRPC6 inhibitors; shares compounds with TRPC6 inhibitor; membrane potential signal change, % at 10 µM; AID 2780; actives 60% (n = 920); parental HEK293 membrane potential dye fluorescence;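 active = membrane potential signal shifting up or down by more than 3 SD of buffer-only wells, on both duplicate plates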
HEK293 MPD ctr-2 – parental HEK293 nonspecific activity of TRPC6 modulators; membrane potential dye fluorescence; membrane potential signal change, % at 10 µM; actives 51% (n = 2,400); shares compounds with TRPC6 inhibitor; AID 488924;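 active = membrane potential signal moves up or down beyond 5 SD from buffer-only wells, on both duplicate plates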
HEK293 MPD ctr 2-2 – second counter-screen for TRPC6 modulators: effect in parental HEK293 cells; shares compounds with TRPC6 inhibitor; membrane potential dye fluorescence; after compound, maximal acetylcholine stimulation; inhibition, % at 10 µM; actives 14% (n = 2,400); AID 488926;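 active = membrane potential signal drops by more than 5 SD from the mean control signal, in both duplicate plates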
TRPC4 ctr mod – tests whether TRPC6 modulators also affect mouse TRPC4; actives 69% (n = 2,400); HEK293 TRPC4/mu-opioid, membrane potential fluorescence; shares compounds with TRPC6 inhibitor; AID 488927; percent change from control (negative = decrease, positive = increase), % at 10 µM;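 active = membrane potential signal moved up or down beyond 5 SD of buffer control wells, in both duplicate plates, actives on both sides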
TRPC4 ctr inh 2 – mouse TRPC4 off-target activity of TRPC6 modulators, second screen; actives 55% (n = 2,400); inhibition, % at 10 µM; AID 488928; HEK293 TRPC4/mu-opioid, membrane potential dye fluorescence; stimulated with maximal-effect DAMGO; shares compounds with TRPC6 inhibitor;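 active = drop in membrane potential signal beyond 5 SD of the control wells in both duplicate plates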;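 also: TRPC4 counter screen for TRPC6 hits run under conditions tuned for TRPC6 not TRPC4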
TRPC6 block conf – mouse TRPC6 inhibitor confirmation; shares compounds with TRPC6 inhibitor; HEK293-TRPC6, membrane potential dye, ACh-evoked depolarization; inhibition, % at 10 µM; actives 43% (n = 3,300); AID 488960;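 active = fluorescence ratio falls more than 5 SD below the full-stimulation control mean, in both duplicate runs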;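 also: integrated fluorescence ratio of peak minus minimum over baseline after agonist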
TRPC6 act conf – confirmation of mouse TRPC6 activators | shares compounds with TRPC6 inhibitor | HEK293-TRPC6 membrane potential dye fluorescence, FDSS | activation, % at 10 µM | actives 11% (n = 2,800) | AID 488961;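 active = ratio signal rise beyond 5 SD above unstimulated control wells' mean, seen in both duplicate runs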
Of the large screens only hits and unclear results are named; the others gave an inactive call (follow-up assays come after a bar, where shown). Rows were chosen to be rich in hits. Some 2.5% of all compounds tested hit in one or more screens of this group.

CCN(CC)c1ccc(N=Cc2c(O)n(Cc3ccco3)c(=O)[nH]c2=O)cc1	none (no result: Pemphigus Ab inh)
CNC(C)(C)Cc1ccccc1	none (no result: TRPC4 act, TRPC6 inhibitor, TRPC4 inh, TRPC6 activator, TRPC4 PAM)
CC1CN(c2ccc([N+](=O)[O-])c(N3CCCCC3)c2)CCN1 (stereo not drawn)	TRPC6 inhibitor -5.3 | HEK293 MPD ctr-2 inactive | HEK293 MPD ctr 2-2 inactive | TRPC4 ctr mod -10% | TRPC4 ctr inh 2 inactive | TRPC6 block conf inactive | TRPC6 act conf inactive
CCC(CO)(C(=O)OC1CC2CCC(C1)N2C)c1ccccc1 (stereo not drawn)	TRPC6 inhibitor -7.6 | TRPC4 spec 2 inactive | TRPC4 spec inactive | HEK293 MPD ctr 2-1 -46% | HEK293 MPD ctr-1 inactive | TRPC6 block conf 89% | TRPC6 act conf inactive
CN1CCN(c2ccc([N+](=O)[O-])c(N/N=C3\CN4CCC3CC4)c2)CC1	TRPC6 inhibitor -12 | HEK293 MPD ctr-2 -230% | HEK293 MPD ctr 2-2 70% | TRPC4 ctr mod -48% | TRPC4 ctr inh 2 82% | TRPC6 block conf 76% | TRPC6 act conf inactive
CC1CN(c2ccc([N+](=O)[O-])c3cccnc23)CC(C)N1 (stereo not drawn)	TRPC4 act 104, TRPC6 inhibitor -10 | HEK293 MPD ctr-2 -358% | HEK293 MPD ctr 2-2 inactive | TRPC4 ctr mod -60% | TRPC4 ctr inh 2 64% | TRPC6 block conf 58% | TRPC6 act conf inactive
O=C1NC(=O)C(CCc2ccccn2)(Cc2ccc3c(c2)OCO3)C(=O)N1CCc1ccccc1 (stereo not drawn)	none
c1cc2c(cc1N1CCCCC1)C1CC2CCN1 (stereo not drawn)	none (no result: TRPC4 act, TRPC6 inhibitor, TRPC4 inh, TRPC6 activator, TRPC4 PAM)
CN1C2CCC1CC(OC(c1ccccc1)c1ccccc1N)C2 (stereo not drawn)	TRPC6 inhibitor -5.6 | HEK293 MPD ctr-2 110% | HEK293 MPD ctr 2-2 92% | TRPC4 ctr mod 21% | TRPC4 ctr inh 2 40% | TRPC6 block conf 88%
CN1CCN(c2cc(N3CCCCCC3)c(F)cc2[N+](=O)[O-])CC1	TRPC6 inhibitor -6 | HEK293 MPD ctr-2 -88% | HEK293 MPD ctr 2-2 inactive | TRPC4 ctr mod -24% | TRPC4 ctr inh 2 54% | TRPC6 block conf 41% | TRPC6 act conf inactive
CCN(CCO)c1ccc(N=Cc2c(O)n(C)c(=S)[nH]c2=O)cc1	TRPC6 inhibitor -7.5, TRPC6 activator 23 | HEK293 MPD ctr-2 162% | HEK293 MPD ctr 2-2 inactive | TRPC4 ctr mod 26% | TRPC4 ctr inh 2 inactive | TRPC6 block conf 36% | TRPC6 act conf 54%
C/C=C1/CC(C)C(C)(O)C(=O)OCC2CCN3CCC(OC1=O)C23 (stereo not drawn)	TRPC6 inhibitor -6.2 | HEK293 MPD ctr-2 inactive | HEK293 MPD ctr 2-2 81% | TRPC4 ctr mod 18% | TRPC4 ctr inh 2 inactive | TRPC6 block conf 78% | TRPC6 act conf inactive
Cc1ccccc1Cc1c(C)nc2nc(SCC(=O)N3CCC4(CC3)OCCO4)nn2c1C	none
CC(=O)N1CC(=O)Nc2ccc(Cl)cc2C1c1ccccc1 (stereo not drawn)	none
Nc1c([N+](=O)[O-])cc(F)c(N2CCNCC2)c1Br	TRPC6 inhibitor -5.9, TRPC4 PAM 23 | HEK293 MPD ctr-2 -128% | HEK293 MPD ctr 2-2 inactive | TRPC4 ctr mod -22% | TRPC4 ctr inh 2 34% | TRPC6 block conf 39% | TRPC6 act conf inactive
CN(C)C1C(=O)C(C(N)=O)=C(O)C2(O)C(=O)C3=C(O)c4c(O)cccc4C(C)(O)C3C(O)C12 (stereo not drawn)	none
CN1CCN(c2c(F)cc([N+](=O)[O-])c(N)c2Br)CC1	none
O=C1CCCN1CC#CCN1CCCC1	TRPC6 inhibitor -5.9 | HEK293 MPD ctr-2 inactive | HEK293 MPD ctr 2-2 inactive | TRPC4 ctr mod inactive | TRPC4 ctr inh 2 inactive | TRPC6 block conf 49%
CN1CCN(c2ccc(S(=O)(=O)C(F)(F)F)cc2[N+](=O)[O-])CC1	none
CCC(C)/C=C(C)/C=C/C1=CC2=C(Cl)C(=O)C(C)(OC(C)=O)C(=O)C2=CO1 (stereo not drawn)	TRPC6 inhibitor -6.5 | HEK293 MPD ctr-2 -84% | HEK293 MPD ctr 2-2 69% | TRPC4 ctr mod -22% | TRPC4 ctr inh 2 93% | TRPC6 block conf 88% | TRPC6 act conf inactive
O=[N+]([O-])c1cc(F)c(N2CCCC2)cc1N1CCNCC1	TRPC6 inhibitor -6.9 (no result: Pemphigus Ab inh) | TRPC4 spec 2 48% | TRPC4 spec -29% | HEK293 MPD ctr 2-1 inactive | HEK293 MPD ctr-1 -399% | TRPC6 block conf inactive | TRPC6 act conf inactive
CN1C2CCC1C(COC(=O)c1ccccc1)C(O)C2 (stereo not drawn)	Pemphigus Ab inh inconclusive
O=C(Nc1cccc(C(F)(F)F)c1)OC1CN2CCC1CC2 (stereo not drawn)	TRPC6 inhibitor -6.5 | HEK293 MPD ctr-2 inactive | HEK293 MPD ctr 2-2 inactive | TRPC4 ctr mod inactive | TRPC4 ctr inh 2 inactive | TRPC6 block conf 54% | TRPC6 act conf inactive
CCNc1cc(N2CCN(C)CC2)ccc1[N+](=O)[O-]	none
O=[N+]([O-])c1ccc(N2CCCC2)c2ncccc12	none
